# Source: ChEMBL document CHEMBL1135742, “Modification of the structure of a metallopeptide: synthesis and biological evaluation of (111)In-labeled DOTA-conjugated rhenium-cyclized alpha-MSH analogues” (J Med Chem, 2002)
# Legend:
# Assay type in all cases: functional, organism-based
# Mus musculus [1] = species on record: Mus musculus; assay: Radioactivity uptake in the pancreas was expressed as a percentage of the injected radioactive dose per gram of tissue (% ID/g) in B16/F1 Murine Melanoma-Bearing C57 Mice at 0.5 h
# Procedure, shortened: (§1)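 C57 BL/6 female mice (7–8 weeks) carried B16/F1 tumours from 1×10^6 cells given s.c. in the right flank; tumours were ~500 mg at 9–10 days. Each mouse received […] of HPLC-purified, neutralized 111In-DOTA peptide via the tail vein. Mice were killed at 0.5, 2, 4 or 24 h pi. Tissues were weighed and γ-counted, expressed as % ID/g; ratios were tumor/tissue % ID/g.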
# Mus musculus [2] = species on record: Mus musculus; assay: Radioactivity uptake in the pancreas was expressed as a percentage of the injected radioactive dose per gram of tissue (% ID/g) in B16/F1 Murine Melanoma-Bearing C57 Mice at 24 h; procedure, shortened: as §1
# Mus musculus [3] = species on record: Mus musculus; assay: Radioactivity uptake in the pancreas was expressed as a percentage of the injected radioactive dose per gram of tissue (% ID/g) in B16/F1 Murine Melanoma-Bearing C57 Mice at 4 h; procedure, shortened: as §1
# Mus musculus [4] = species on record: Mus musculus; assay: Radioactivity uptake in the spleen was expressed as a percentage of the injected radioactive dose per gram of tissue (% ID/g) in B16/F1 Murine Melanoma-Bearing C57 Mice at 0.5 h; procedure, shortened: as §1
# Mus musculus [5] = species on record: Mus musculus; assay: Radioactivity uptake in the spleen was expressed as a percentage of the injected radioactive dose per gram of tissue (% ID/g) in B16/F1 Murine Melanoma-Bearing C57 Mice at 2 h; procedure, shortened: as §1
# Mus musculus [6] = species on record: Mus musculus; assay: Radioactivity uptake in the spleen was expressed as a percentage of the injected radioactive dose per gram of tissue (% ID/g) in B16/F1 Murine Melanoma-Bearing C57 Mice at 24 h; procedure, shortened: as §1
# Mus musculus [7] = species on record: Mus musculus; assay: Radioactivity uptake in the spleen was expressed as a percentage of the injected radioactive dose per gram of tissue (% ID/g) in B16/F1 Murine Melanoma-Bearing C57 Mice at 4 h; procedure, shortened: as §1
# Mus musculus [8] = species on record: Mus musculus; assay: Radioactivity uptake in the tumor was expressed as a percentage of the injected radioactive dose per gram of tissue (% ID/g) in B16/F1 Murine Melanoma-Bearing C57 Mice at 2 h; procedure, shortened: as §1
# Mus musculus [9] = species on record: Mus musculus; assay: Radioactivity uptake in the muscle was expressed as a percentage of the injected radioactive dose per gram of tissue (% ID/g) in B16/F1 Murine Melanoma-Bearing C57 Mice at 24 h; procedure, shortened: as §1
# Mus musculus [10] = species on record: Mus musculus; assay: Radioactivity uptake in the blood was expressed as a percentage of the injected radioactive dose per gram of tissue (% ID/g) in B16/F1 Murine Melanoma-Bearing C57 Mice at 0.5 h; procedure, shortened: as §1
# Mus musculus [11] = species on record: Mus musculus; assay: Radioactivity uptake in the blood was expressed as a percentage of the injected radioactive dose per gram of tissue (% ID/g) in B16/F1 Murine Melanoma-Bearing C57 Mice at 24 h; procedure, shortened: as §1
# Mus musculus [12] = species on record: Mus musculus; assay: Radioactivity uptake in the kidneys was expressed as a percentage of the injected radioactive dose per gram of tissue (% ID/g) in B16/F1 Murine Melanoma-Bearing C57 Mice at 2 h; conditions: Kidney; procedure, shortened: as §1
# Mus musculus [13] = species on record: Mus musculus; assay: Radioactivity uptake in the kidneys was expressed as a percentage of the injected radioactive dose per gram of tissue (% ID/g) in B16/F1 Murine Melanoma-Bearing C57 Mice at 24 h; conditions: Kidney; procedure, shortened: as §1
# Mus musculus [14] = species on record: Mus musculus; assay: Radioactivity uptake in the liver was expressed as a percentage of the injected radioactive dose per gram of tissue (% ID/g) in B16/F1 Murine Melanoma-Bearing C57 Mice at 0.5 h; procedure, shortened: as §1
# Mus musculus [15] = species on record: Mus musculus; assay: Radioactivity uptake in the liver was expressed as a percentage of the injected radioactive dose per gram of tissue (% ID/g) in B16/F1 Murine Melanoma-Bearing C57 Mice at 2 h; procedure, shortened: as §1
# Mus musculus [16] = species on record: Mus musculus; assay: Radioactivity uptake in the liver was expressed as a percentage of the injected radioactive dose per gram of tissue (% ID/g) in B16/F1 Murine Melanoma-Bearing C57 Mice at 4 h; procedure, shortened: as §1
# Mus musculus [17] = species on record: Mus musculus; assay: Radioactivity uptake in the lungs was expressed as a percentage of the injected radioactive dose per gram of tissue (% ID/g) in B16/F1 Murine Melanoma-Bearing C57 Mice at 0.5 h; conditions: Lung; procedure, shortened: as §1
# Mus musculus [18] = species on record: Mus musculus; assay: Radioactivity uptake in the lungs was expressed as a percentage of the injected radioactive dose per gram of tissue (% ID/g) in B16/F1 Murine Melanoma-Bearing C57 Mice at 2 h; conditions: Lung; procedure, shortened: as §1
# Mus musculus [19] = species on record: Mus musculus; assay: Radioactivity uptake in the lungs was expressed as a percentage of the injected radioactive dose per gram of tissue (% ID/g) in B16/F1 Murine Melanoma-Bearing C57 Mice at 24 h; conditions: Lung; procedure, shortened: as §1
# Mus musculus [20] = species on record: Mus musculus; assay: Radioactivity uptake in the lungs was expressed as a percentage of the injected radioactive dose per gram of tissue (% ID/g) in B16/F1 Murine Melanoma-Bearing C57 Mice at 4 h; conditions: Lung; procedure, shortened: as §1
# Mus musculus [21] = species on record: Mus musculus; assay: Radioactivity uptake in the muscle was expressed as a percentage of the injected radioactive dose per gram of tissue (% ID/g) in B16/F1 Murine Melanoma-Bearing C57 Mice at 0.5 h; procedure, shortened: as §1
# Mus musculus [22] = species on record: Mus musculus; assay: Uptake Ratio of Tumor/blood (each in % ID/g) in B16/F1 Murine Melanoma-Bearing C57 Mice at 0.5 h; procedure, shortened: as §1
# Mus musculus [23] = species on record: Mus musculus; assay: Uptake Ratio of Tumor/blood (each in % ID/g) in B16/F1 Murine Melanoma-Bearing C57 Mice at 2 h; procedure, shortened: as §1
# Mus musculus [24] = species on record: Mus musculus; assay: Uptake Ratio of Tumor/blood (each in % ID/g) in B16/F1 Murine Melanoma-Bearing C57 Mice at 24 h; procedure, shortened: as §1
# Mus musculus [25] = species on record: Mus musculus; assay: Uptake Ratio of Tumor/kidneys (each in % ID/g) in B16/F1 Murine Melanoma-Bearing C57 Mice at 0.5 h; conditions: Kidney; procedure, shortened: as §1
# Mus musculus [26] = species on record: Mus musculus; assay: Uptake Ratio of Tumor/liver (each in % ID/g) in B16/F1 Murine Melanoma-Bearing C57 Mice at 24 h; procedure, shortened: as §1
# Mus musculus [27] = species on record: Mus musculus; assay: Uptake Ratio of Tumor/liver (each in % ID/g) in B16/F1 Murine Melanoma-Bearing C57 Mice at 4 h; procedure, shortened: as §1
# Mus musculus [28] = species on record: Mus musculus; assay: Uptake Ratio of Tumor/lungs (each in % ID/g) in B16/F1 Murine Melanoma-Bearing C57 Mice at 0.5 h
# Procedure, shortened: (§2)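 Female C57 BL/6 mice, 7–8 weeks old, carried subcutaneous right-flank B16/F1 tumors from 1×10^6 cells and were used 9–10 days later at ~500 mg tumor weight. Each received […] of HPLC-purified, pH-neutralized ¹¹¹In-DOTA peptide by tail vein. Tumor and organs were excised at the stated time, weighed and γ-counted. Each tissue was taken as % ID/g, and tumor/normal-tissue ratios were formed from these values.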
# Mus musculus [29] = species on record: Mus musculus; assay: Uptake Ratio of Tumor/lungs (each in % ID/g) in B16/F1 Murine Melanoma-Bearing C57 Mice at 2 h; procedure, shortened: as §2
# Mus musculus [30] = species on record: Mus musculus; assay: Uptake Ratio of Tumor/lungs (each in % ID/g) in B16/F1 Murine Melanoma-Bearing C57 Mice at 24 h; procedure, shortened: as §2
# Mus musculus [31] = species on record: Mus musculus; assay: Uptake Ratio of Tumor/lungs (each in % ID/g) in B16/F1 Murine Melanoma-Bearing C57 Mice at 4 h; procedure, shortened: as §2
# Mus musculus [32] = species on record: Mus musculus; assay: Uptake Ratio of Tumor/muscle (each in % ID/g) in B16/F1 Murine Melanoma-Bearing C57 Mice at 4 h; conditions: Muscle tissue; procedure, shortened: as §2
# Mus musculus [33] = species on record: Mus musculus; assay: Uptake Ratio of Tumor/kidneys (each in % ID/g) in B16/F1 Murine Melanoma-Bearing C57 Mice at 24 h; conditions: Kidney; procedure, shortened: as §1
Substance,ID/g (Mus musculus [1]) [%],ID/g (Mus musculus [2]) [%],ID/g (Mus musculus [3]) [%],ID/g (Mus musculus [4]) [%],ID/g (Mus musculus [5]) [%],ID/g (Mus musculus [6]) [%],ID/g (Mus musculus [7]) [%],ID/g (Mus musculus [8]) [%],ID/g (Mus musculus [9]) [%],ID/g (Mus musculus [10]) [%],ID/g (Mus musculus [11]) [%],ID/g (Mus musculus [12]) [%],ID/g (Mus musculus [13]) [%],ID/g (Mus musculus [14]) [%],ID/g (Mus musculus [15]) [%],ID/g (Mus musculus [16]) [%],ID/g (Mus musculus [17]) [%],ID/g (Mus musculus [18]) [%],ID/g (Mus musculus [19]) [%],ID/g (Mus musculus [20]) [%],other results
Ac-Lys(DOTA)-ReCCEHdFRWCKPV-NH2,0.48,0.18,0.057,0.51,0.11,0.21,0.19,8.15,0.11,1.99,0.072,18.4,13.4,0.66,0.24,0.29,1.51,0.18,0.14,0.18,ID/g (Mus musculus [21]): 0.42%; Uptake ratio (Mus musculus [22]): 3.8; Uptake ratio (Mus musculus [23]): 175; Uptake ratio (Mus musculus [24]): 67.2; Uptake ratio (Mus musculus [25]): 0.3; Uptake ratio (Mus musculus [26]): 12.7; Uptake ratio (Mus musculus [27]): 20.8; Uptake ratio (Mus musculus [28]): 4.7; Uptake ratio (Mus musculus [29]): 48.6; Uptake ratio (Mus musculus [30]): 22.9; Uptake ratio (Mus musculus [31]): 48.4; Uptake ratio (Mus musculus [32]): 3400; Uptake ratio (Mus musculus [33]): 0.27
DOTA-ReCCEHdFRWCKPV-NH2,0.62,0.027,0.043,0.59,0.09,0.14,0.22,11.4,0.031,1.57,0.01,8.98,5.64,0.59,0.23,0.2,1.7,0.18,0.06,0.11,ID/g (Mus musculus [21]): 0.42%; Uptake ratio (Mus musculus [22]): 6.9; Uptake ratio (Mus musculus [23]): 196; Uptake ratio (Mus musculus [24]): 601; Uptake ratio (Mus musculus [25]): 0.85; Uptake ratio (Mus musculus [26]): 32.7; Uptake ratio (Mus musculus [27]): 49.4; Uptake ratio (Mus musculus [28]): 6.6; Uptake ratio (Mus musculus [29]): 69.4; Uptake ratio (Mus musculus [30]): 169; Uptake ratio (Mus musculus [31]): 100; Uptake ratio (Mus musculus [32]): 159; Uptake ratio (Mus musculus [33]): 0.88
